{"source": "ChEMBL document CHEMBL3526116", "about": "“Toxicological evaluation of acyl glucuronides of nonsteroidal anti-inflammatory drugs using human embryonic kidney 293 cells stably expressing human UDP-glucuronosyltransferase and human hepatocytes” (Drug Metab Dispos, 2011)", "key": {"HEK293 [1]": {"tested_on": "HEK293", "assay": "Cytotoxicity against HEK293 cells expressing UGT assessed as decrease in cell viability at 1 mM measured up to 72 hrs by MTT assay", "format": "ADME, cell-based", "settings": "human, hek293, 72 h, 1000 µM", "outline": "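Mock and UGT1A3/UGT1A4 stable HEK293 cells given drug for up to 72 h; viability measured by WST-8-based MTT assay.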"}, "HEK293 [2]": {"tested_on": "HEK293", "assay": "Cytotoxicity against mock transfected HEK293 cells assessed as decrease in cell viability at 1 mM by MTT assay", "format": "cell-based", "settings": "human, hek293, 1000 µM; TDE = time-dependent effect"}, "HEK293 [3]": {"tested_on": "HEK293", "assay": "Cytotoxicity against HEK293 cells expressing UGT1A3 assessed as decrease in cell viability by measuring intracellular ATP content at 1 mM by CellTiter-Glo luminescent assay", "format": "ADME, cell-based", "settings": "human, hek293, 1000 µM; TDE = time-dependent effect", "outline": "(§1)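 UGT1A3 or UGT1A4 stable HEK293 cells, 2 x 10^4 cells/well in 0.1 mL DMEM with 0.5% FBS, drug for 6, 12 or 24 h. Viability from intracellular ATP via CellTiter-Glo luminescence, expressed as percent of control cells. Mean ± SD of triplicates.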"}, "[4]": {"target": "T1, UDP-glucuronosyltransferase 1A4 (Homo sapiens, UniProt P22310)", "T1 sequence (P22310 whole entry)": "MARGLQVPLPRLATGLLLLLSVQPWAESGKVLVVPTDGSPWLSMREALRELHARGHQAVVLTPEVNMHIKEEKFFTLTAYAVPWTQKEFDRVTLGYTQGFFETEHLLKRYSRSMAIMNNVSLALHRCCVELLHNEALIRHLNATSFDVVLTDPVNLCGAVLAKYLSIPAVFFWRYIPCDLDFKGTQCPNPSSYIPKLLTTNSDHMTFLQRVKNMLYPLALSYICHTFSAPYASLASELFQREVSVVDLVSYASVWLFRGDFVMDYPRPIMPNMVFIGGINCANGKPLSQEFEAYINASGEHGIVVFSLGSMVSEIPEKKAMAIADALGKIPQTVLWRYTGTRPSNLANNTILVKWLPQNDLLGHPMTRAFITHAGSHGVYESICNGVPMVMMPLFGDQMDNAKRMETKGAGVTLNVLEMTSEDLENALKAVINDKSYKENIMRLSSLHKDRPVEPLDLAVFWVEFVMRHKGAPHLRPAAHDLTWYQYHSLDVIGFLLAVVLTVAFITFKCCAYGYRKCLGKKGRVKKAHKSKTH", "assay": "Activity of human UGT1A4 expressed in HEK293 cells assessed as enzyme-mediated ketoprofen acyl-beta-D-glucuronide formation at 1 mM measured at 24 hrs by LC-MS/MS analysis", "format": "ADME, cell-based", "settings": "hek293, 24 h, 1000 µM", "outline": "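HEK293 stably expressing human UGT1A4, 2 x 10^5 cells/well in DMEM with 0.5% FBS, drug exposure 6–24 h, DMSO ≤0.1% final. Acyl glucuronide in cell fraction and medium measured by LC-MS/MS after methanol/acetic acid (100:1) precipitation and centrifugation. Triplicate determinations.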"}, "HEK293 [5]": {"tested_on": "HEK293", "assay": "Cytotoxicity against HEK293 cells expressing UGT assessed as LDH leakage at 1 mM after 6 to 24 hrs by spectrophotometric analysis relative to total cell LDH level", "format": "ADME, cell-based", "settings": "human, hek293, 1000 µM", "outline": "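Stable UGT-expressing or mock HEK293 lines in DMEM with 0.5% FBS, 2 x 10^4 cells/well, drug for 6, 12 or 24 h. LDH released into medium read at 490 nm (690 nm reference); percentage calculated against maximum release from control cells lysed with 1% Triton X-100.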"}, "[6]": {"target": "T2, UDP-glucuronosyltransferase 1A3 (Homo sapiens, UniProt P35503)", "T2 sequence (P35503 whole entry)": "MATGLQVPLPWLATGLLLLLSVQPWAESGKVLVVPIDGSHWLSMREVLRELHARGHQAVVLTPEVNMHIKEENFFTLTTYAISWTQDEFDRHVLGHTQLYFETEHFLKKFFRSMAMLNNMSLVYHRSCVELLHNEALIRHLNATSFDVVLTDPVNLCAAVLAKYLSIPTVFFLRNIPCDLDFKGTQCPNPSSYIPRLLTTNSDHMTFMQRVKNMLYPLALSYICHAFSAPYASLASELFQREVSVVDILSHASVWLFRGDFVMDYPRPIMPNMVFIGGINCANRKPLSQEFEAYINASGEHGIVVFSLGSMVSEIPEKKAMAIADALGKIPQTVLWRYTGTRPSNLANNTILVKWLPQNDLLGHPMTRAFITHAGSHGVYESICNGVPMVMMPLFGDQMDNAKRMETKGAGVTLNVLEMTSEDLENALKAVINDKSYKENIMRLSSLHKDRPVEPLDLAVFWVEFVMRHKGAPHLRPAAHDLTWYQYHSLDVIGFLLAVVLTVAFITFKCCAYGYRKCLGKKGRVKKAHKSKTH", "assay": "Activity of human UGT1A3 expressed in HEK293 cells assessed as enzyme-mediated ketoprofen acyl-beta-D-glucuronide formation at 1 mM measured at 24 hrs by LC-MS/MS analysis", "format": "ADME, cell-based", "settings": "hek293, 24 h, 1000 µM", "outline": "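HEK293 stably expressing human UGT1A3 (G418-selected), 2 x 10^5 cells/well in 1 mL DMEM with 0.5% FBS, exposed immediately to drug for 6, 12 or 24 h; DMSO ≤0.1% final. Cells and medium separated by centrifugation, cell fraction resuspended in PBS; aliquots mixed 1:1 with methanol/acetic acid (100:1), spun, supernatant analysed by LC-MS/MS. Triplicate determinations, mean ± SD.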"}, "HEK293 [7]": {"tested_on": "HEK293", "assay": "Cytotoxicity against HEK293 cells expressing UGT1A3 assessed as decrease in cell viability at 1 mM by MTT assay", "format": "ADME, cell-based", "settings": "human, hek293, 1000 µM; TDE = time-dependent effect"}, "HEK293 [8]": {"tested_on": "HEK293", "assay": "Cytotoxicity against HEK293 cells expressing UGT1A4 assessed as decrease in cell viability at 1 mM by MTT assay", "format": "ADME, cell-based", "settings": "human, hek293, 1000 µM; TDE = time-dependent effect"}, "HEK293 [9]": {"tested_on": "HEK293", "assay": "Cytotoxicity against HEK293 cells expressing UGT1A4 assessed as decrease in cell viability by measuring intracellular ATP content at 1 mM by CellTiter-Glo luminescent assay", "format": "ADME, cell-based", "settings": "human, hek293, 1000 µM; TDE = time-dependent effect", "outline": "as §1"}, "HEK293 [10]": {"tested_on": "HEK293", "assay": "Cytotoxicity against mock transfected HEK293 cells assessed as decrease in cell viability by measuring intracellular ATP content at 1 mM by CellTiter-Glo luminescent assay", "format": "cell-based", "settings": "human, hek293, 1000 µM; TDE = time-dependent effect", "outline": "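Mock-transfected HEK293 cells seeded at 2 x 10^4 cells/well in DMEM with 0.5% FBS, drug added at once and incubated 6, 12 or 24 h. Viability read either by WST-8 (CCK-8) formazan absorbance at 450 nm or by intracellular ATP luminescence (CellTiter-Glo), as percent of control cells; mean ± SD of triplicates. Final DMSO ≤0.1%.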"}, "HEK293 [11]": {"tested_on": "HEK293", "assay": "Genotoxicity in HEK293 cells expressing UGT1A3 assessed as DNA strand breaks at 1 mM after 24 hrs by comet assay", "format": "toxicity, cell-based", "settings": "human, hek293, 24 h, 1000 µM", "outline": "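Alkaline comet assay: HEK/UGT1A3 cells seeded 24 h before, treated 24 h in DMEM with 0.5% FBS (vehicle 0.1% DMSO; MMS 0.1 mM positive control). Cells embedded in LMP agarose, lysed 1 h at 4°C at pH 10, unwound 30 min in NaOH/EDTA, electrophoresed 300 mA 20 min, ethidium-stained; tail moment scored on 150-180 comets over >3 experiments, median (IQR).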"}}, "data": [{"smiles": "CC(C(=O)O)c1cccc(C(=O)c2ccccc2)c1", "note": "(stereo unspecified) [KETOPROFEN]", "values": [{"measurement": "Activity", "setting": "HEK293 [1]", "value": "Non-toxic"}, {"measurement": "Activity", "setting": "HEK293 [2]", "value": "tde"}, {"measurement": "Activity", "setting": "HEK293 [3]", "value": "tde"}, {"measurement": "Drug metabolism", "setting": "[4]", "value": "metabolite_not_detected"}, {"measurement": "Activity", "setting": "HEK293 [5]", "value": "< 5.4", "unit": "%"}, {"measurement": "Drug metabolism", "setting": "[6]", "value": "metabolite_detected"}, {"measurement": "Activity", "setting": "HEK293 [7]", "value": "tde"}, {"measurement": "Activity", "setting": "HEK293 [8]", "value": "tde"}, {"measurement": "Activity", "setting": "HEK293 [9]", "value": "tde"}, {"measurement": "Activity", "setting": "HEK293 [10]", "value": "tde"}, {"measurement": "Activity", "setting": "HEK293 [11]", "value": "Non-toxic"}]}]}
